pIC50: −log10 of the molar value.
Legend:
Stromelysin-1 = Stromelysin-1 (Homo sapiens, UniProt P08254); test: Inhibition of human MMP-3 using NFF-2 as substrate at 10 uM after 30 mins
[1] = biological target: T1, A disintegrin and metalloproteinase with thrombospondin motifs 4 (Homo sapiens, UniProt O75173); test: Inhibition of human recombinant ADAMTS-4 using QTVTWPDMELPLPRNITEGEARGSVIL-TVKPIFEVSPSPL(biotinyl)K as substrate incubated for 10 mins prior to substrate addition measured after 3 hrs by spectrophotometry
T1 sequence (O75173 whole entry): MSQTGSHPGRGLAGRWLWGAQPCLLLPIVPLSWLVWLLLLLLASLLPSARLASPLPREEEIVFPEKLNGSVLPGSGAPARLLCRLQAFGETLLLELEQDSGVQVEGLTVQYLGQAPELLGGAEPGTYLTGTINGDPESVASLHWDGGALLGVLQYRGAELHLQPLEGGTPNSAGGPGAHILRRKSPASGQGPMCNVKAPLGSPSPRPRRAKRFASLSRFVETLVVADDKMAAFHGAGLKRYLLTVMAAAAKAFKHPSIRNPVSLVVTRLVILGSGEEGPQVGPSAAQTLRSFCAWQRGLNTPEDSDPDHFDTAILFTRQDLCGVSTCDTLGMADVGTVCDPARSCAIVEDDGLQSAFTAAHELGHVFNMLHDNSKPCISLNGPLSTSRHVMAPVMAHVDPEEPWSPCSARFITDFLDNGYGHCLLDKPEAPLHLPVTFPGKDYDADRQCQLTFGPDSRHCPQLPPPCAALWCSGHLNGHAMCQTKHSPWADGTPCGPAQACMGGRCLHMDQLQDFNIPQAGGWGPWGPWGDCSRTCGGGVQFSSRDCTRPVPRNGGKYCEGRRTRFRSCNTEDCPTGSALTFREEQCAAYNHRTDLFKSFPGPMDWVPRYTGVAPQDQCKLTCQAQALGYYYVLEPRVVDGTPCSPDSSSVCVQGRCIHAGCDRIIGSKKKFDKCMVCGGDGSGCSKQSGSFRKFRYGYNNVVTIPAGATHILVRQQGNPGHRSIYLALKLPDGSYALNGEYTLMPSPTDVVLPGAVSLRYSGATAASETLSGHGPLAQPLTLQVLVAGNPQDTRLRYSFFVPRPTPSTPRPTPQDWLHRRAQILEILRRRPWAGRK
In short: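 It was then added to streptavidin wells coated with the biotinylated 41-mer aggrecan peptide and reacted for 3 h at 37 °C. Cleavage product was detected by BC-3 anti-ARGxx ELISA with HRP and TMB, read at 450 nm.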

[2] = biological target: T2, A disintegrin and metalloproteinase with thrombospondin motifs 5 (Homo sapiens, UniProt Q9UNA0); test: Inhibition of human recombinant ADAMTS-5 using QTVTWPDMELPLPRNITEGEARGSVIL-TVKPIFEVSPSPL(biotinyl)K as substrate incubated 10 mins prior to substrate addition measured after 3 hrs by spectrophotometry
T2 sequence (Q9UNA0 whole entry): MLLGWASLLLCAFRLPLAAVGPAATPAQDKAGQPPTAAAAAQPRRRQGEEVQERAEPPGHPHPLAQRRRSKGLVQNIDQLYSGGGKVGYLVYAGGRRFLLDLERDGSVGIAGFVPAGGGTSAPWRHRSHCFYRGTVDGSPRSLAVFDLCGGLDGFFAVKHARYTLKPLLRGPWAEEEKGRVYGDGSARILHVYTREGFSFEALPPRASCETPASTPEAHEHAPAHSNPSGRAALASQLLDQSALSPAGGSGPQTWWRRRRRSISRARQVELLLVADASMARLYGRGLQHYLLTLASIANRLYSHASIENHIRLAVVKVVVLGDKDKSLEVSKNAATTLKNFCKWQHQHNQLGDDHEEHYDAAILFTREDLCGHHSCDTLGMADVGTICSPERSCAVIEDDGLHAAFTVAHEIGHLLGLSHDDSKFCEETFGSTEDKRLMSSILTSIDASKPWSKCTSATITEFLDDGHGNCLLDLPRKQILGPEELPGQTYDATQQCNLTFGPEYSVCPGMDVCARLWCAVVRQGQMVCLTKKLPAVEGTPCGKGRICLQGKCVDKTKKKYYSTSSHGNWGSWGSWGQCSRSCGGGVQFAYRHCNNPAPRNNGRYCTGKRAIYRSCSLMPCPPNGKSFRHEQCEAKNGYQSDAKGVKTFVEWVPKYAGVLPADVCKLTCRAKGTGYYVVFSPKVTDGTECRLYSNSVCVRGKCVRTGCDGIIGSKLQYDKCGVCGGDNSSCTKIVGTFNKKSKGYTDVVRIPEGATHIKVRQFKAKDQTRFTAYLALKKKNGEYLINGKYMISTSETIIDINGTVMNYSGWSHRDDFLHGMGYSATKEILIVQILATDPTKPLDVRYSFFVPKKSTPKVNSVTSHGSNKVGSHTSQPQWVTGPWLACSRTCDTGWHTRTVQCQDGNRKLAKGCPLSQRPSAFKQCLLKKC

[3] = biological target: 72 kDa type IV collagenase (Homo sapiens, UniProt P08253); test: Inhibition of human MMP-2 using NFF-2 as substrate at 10 uM after 90 mins
Sequence of 72 kDa type IV collagenase (P08253 110-660 limits assumed): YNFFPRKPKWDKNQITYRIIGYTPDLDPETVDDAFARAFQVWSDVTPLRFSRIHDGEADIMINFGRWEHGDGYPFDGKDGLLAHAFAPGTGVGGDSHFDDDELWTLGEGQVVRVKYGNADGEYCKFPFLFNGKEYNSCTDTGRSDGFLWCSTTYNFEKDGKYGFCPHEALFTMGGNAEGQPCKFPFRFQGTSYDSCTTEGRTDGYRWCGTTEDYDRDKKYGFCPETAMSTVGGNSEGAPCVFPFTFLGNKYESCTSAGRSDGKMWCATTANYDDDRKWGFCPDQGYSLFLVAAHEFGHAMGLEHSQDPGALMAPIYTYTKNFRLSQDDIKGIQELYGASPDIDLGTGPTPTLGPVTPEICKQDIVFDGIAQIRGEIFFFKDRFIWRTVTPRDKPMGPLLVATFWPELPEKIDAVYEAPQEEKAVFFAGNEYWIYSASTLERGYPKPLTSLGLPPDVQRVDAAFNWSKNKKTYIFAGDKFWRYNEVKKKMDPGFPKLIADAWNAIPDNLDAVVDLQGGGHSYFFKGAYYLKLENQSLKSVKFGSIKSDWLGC

Sequence of Stromelysin-1 (P08254 100-477 limits assumed): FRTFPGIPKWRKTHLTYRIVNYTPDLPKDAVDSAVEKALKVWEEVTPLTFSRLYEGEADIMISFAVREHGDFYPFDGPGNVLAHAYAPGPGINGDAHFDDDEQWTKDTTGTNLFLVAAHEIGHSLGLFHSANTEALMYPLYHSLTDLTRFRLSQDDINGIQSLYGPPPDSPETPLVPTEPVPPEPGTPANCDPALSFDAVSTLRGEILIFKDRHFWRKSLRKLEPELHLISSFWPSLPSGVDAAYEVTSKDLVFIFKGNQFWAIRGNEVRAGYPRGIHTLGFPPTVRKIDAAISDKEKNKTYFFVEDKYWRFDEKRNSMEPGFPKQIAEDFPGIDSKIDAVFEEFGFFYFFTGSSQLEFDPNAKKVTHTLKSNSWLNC

**Q.** Which results are given for `O=C(COc1ccc(Cl)cc1)NNC(=S)NCCCCC1CCCCC1`?
**A.** inhibition (Stromelysin-1): < 10%; pIC50 [1]: 6.20; pIC50 [2]: 6.77; inhibition [3]: < 10%

From ChEMBL document CHEMBL2434855, “Aggrecanase-2 inhibitors based on the acylthiosemicarbazide zinc-binding group” (Eur J Med Chem, 2013)
